Tests used:
[1] = biological target: T1, Prostaglandin G/H synthase 2 (Ovis aries) (UniProt P79208); assay: Inhibition of Prostaglandin G/H synthase 2 from sheep placenta at 300 uM
T1 sequence (whole entry): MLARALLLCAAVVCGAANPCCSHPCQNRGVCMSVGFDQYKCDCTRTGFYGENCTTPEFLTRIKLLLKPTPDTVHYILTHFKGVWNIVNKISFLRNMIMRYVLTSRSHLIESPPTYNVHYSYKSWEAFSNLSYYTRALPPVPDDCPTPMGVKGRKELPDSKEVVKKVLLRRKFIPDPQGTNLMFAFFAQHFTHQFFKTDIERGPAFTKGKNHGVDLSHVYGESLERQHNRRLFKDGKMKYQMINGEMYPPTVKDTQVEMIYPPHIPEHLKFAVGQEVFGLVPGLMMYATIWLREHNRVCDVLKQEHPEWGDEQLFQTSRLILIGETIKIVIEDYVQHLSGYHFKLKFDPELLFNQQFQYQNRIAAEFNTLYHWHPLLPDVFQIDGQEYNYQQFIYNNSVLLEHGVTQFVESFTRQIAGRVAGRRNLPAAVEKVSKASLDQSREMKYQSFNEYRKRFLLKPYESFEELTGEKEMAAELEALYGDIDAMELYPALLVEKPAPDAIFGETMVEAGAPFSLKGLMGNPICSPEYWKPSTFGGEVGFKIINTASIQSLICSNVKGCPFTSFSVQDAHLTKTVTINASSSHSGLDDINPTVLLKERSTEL

[2] = biological target: T2, Prostaglandin G/H synthase 1 (Ovis aries) (UniProt P05979); assay: Inhibition of Prostaglandin G/H synthase 1 isolated from ram (sheep) seminal vesicle at 300 uM; type: tissue-based
T2 sequence (whole entry): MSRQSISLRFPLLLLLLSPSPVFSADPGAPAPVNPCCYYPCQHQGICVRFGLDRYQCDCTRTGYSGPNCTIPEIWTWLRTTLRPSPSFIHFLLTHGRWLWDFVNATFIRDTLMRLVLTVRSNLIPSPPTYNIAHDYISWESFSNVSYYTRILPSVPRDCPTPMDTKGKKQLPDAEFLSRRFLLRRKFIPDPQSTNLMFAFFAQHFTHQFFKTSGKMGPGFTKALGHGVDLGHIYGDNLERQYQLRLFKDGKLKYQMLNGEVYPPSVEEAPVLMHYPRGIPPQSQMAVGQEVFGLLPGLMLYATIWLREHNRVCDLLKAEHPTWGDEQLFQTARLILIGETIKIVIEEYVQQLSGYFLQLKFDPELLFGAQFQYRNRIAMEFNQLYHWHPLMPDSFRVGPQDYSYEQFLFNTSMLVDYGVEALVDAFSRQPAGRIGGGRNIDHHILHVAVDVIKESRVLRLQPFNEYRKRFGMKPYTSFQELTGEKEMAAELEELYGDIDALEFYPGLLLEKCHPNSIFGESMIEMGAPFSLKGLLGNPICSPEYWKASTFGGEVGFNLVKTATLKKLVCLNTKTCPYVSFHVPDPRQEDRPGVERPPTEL

[3] = species: Cavia porcellus; assay: (§1) Inhibition of CCl4 induced lipid peroxidation (LPO) of guinea pig hepatic microsomes at 300 uM concentration; type: functional; conditions: Liver
How it was run: (§2)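 Lipid peroxidation of polyunsaturated fatty acids in guinea pig liver microsomes was induced with CCl₄. Test compounds were used at 300 µM. Malondialdehyde (MDA) formation was quantified spectrophotometrically, and results are reported as percent inhibition.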

[4] = biological target: T3, Polyunsaturated fatty acid 5-lipoxygenase (Rattus norvegicus) (UniProt P12527); assay: Inhibition of 5-lipoxygenase of rat basophilic leukemia cells at 30 uM; type: cell-based; conditions: RBL-1
T3 sequence (whole entry): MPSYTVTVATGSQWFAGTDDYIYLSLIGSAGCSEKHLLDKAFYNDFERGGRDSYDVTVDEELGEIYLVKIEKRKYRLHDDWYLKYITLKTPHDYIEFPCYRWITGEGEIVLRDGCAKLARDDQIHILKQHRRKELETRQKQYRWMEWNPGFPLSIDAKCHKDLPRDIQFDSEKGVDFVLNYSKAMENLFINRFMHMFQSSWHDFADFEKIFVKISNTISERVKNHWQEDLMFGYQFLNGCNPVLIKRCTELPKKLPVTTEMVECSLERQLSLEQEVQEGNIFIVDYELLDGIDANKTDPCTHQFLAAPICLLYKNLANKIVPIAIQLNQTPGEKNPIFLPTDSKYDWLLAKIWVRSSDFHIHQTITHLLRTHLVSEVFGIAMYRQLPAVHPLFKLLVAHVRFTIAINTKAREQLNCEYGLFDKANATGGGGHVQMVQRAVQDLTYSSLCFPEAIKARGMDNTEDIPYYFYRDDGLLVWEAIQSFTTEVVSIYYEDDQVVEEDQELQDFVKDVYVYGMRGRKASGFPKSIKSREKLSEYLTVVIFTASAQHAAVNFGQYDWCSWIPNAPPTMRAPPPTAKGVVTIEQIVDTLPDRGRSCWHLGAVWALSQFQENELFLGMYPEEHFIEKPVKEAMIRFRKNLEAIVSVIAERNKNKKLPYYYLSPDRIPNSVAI
How it was run: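 5-LO source was a crude enzyme preparation from broken rat basophilic leukemia (RBL-1) cells. Compounds were screened at a single concentration of 30 µM, and results are reported as percent inhibition.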

[5] = biological target: T4, Polyunsaturated fatty acid 5-lipoxygenase (Rattus norvegicus, UniProt P12527); assay: Inhibitory activity against 5-lipoxygenase obtained from rat basophilic leukemia cells
T4 sequence (P12527 whole entry): T3 sequence (whole entry)
How it was run: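 IC50 was determined against 5-LO in a broken RBL-1 cell assay, using a crude enzyme preparation from rat basophilic leukemia cells.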

[6] = species: Cavia porcellus; assay: as §1; type: functional; conditions: Liver; how it was run: as §2; remark: listed apart in the source

SMILES	inhibition [1] [%]	inhibition [2] [%]	inhibition [4] [%]	IC50 [5] [nM]	IC50 [6] [nM]	inhibition [3] [%]
O=C1C(O)=C(O)OC1CCC#Cc1ccccc1 (stereo unspecified)	13	5	58			62
O=C1C(O)=C(O)OC1CCC#Cc1ccccc1CSc1ccccc1 (stereo unspecified)	15	25	100	300		61
CC(=O)Oc1ccccc1C(=O)O	0	76	0			4
O=C1C(O)=C(O)OC1CCC#Cc1ccc(Cc2ccc(F)cc2)s1 (stereo unspecified)			100	160		
Cc1c(C)c2c(c(C)c1O)CC[C@@](C)(CCC[C@H](C)CCC[C@H](C)CCCC(C)C)O2 [ALPHA-TOCOPHEROL]					280000	
C[C@H](C#Cc1ccc(Cc2ccc(F)cc2)s1)N(O)C(N)=O [ATRELEUTON]				23		
CCC/C=C\Cc1ccccc1/C=C\CCC1OC(O)=C(O)C1=O (stereo unspecified)	28	37	99			68
CCCCS(=O)(=O)Nc1ccccc1C#CCCC1OC(O)=C(O)C1=O (stereo unspecified)	23	8	81			75

The next lines start with results.

inhibition [1] [%]	inhibition [2] [%]	inhibition [4] [%]	IC50 [5] [nM]	IC50 [6] [nM]	SMILES	inhibition [3] [%]
28	55	81	400		CCC/C=C\Cc1ccccc1C#CCCC1OC(O)=C(O)C1=O (stereo unspecified)	72
20	38	82			CCCSCc1ccccc1C#CCCC1OC(O)=C(O)C1=O (stereo unspecified)	72
45	67	90			CCCCCSCc1ccccc1C#CCCC1OC(O)=C(O)C1=O (stereo unspecified)	62
18	8	43			Cc1ccccc1C#CCCC1OC(O)=C(O)C1=O (stereo unspecified)	59
12	25	30			CCCS(=O)(=O)Cc1ccccc1C#CCCC1OC(O)=C(O)C1=O (stereo unspecified)	60

From ChEMBL document CHEMBL1131465, “Design, synthesis, and biological evaluation of conformationally constrained aci-reductone mimics of arachidonic acid” (J Med Chem, 1998)
